Assay outcomes from PubChem.
Most compounds without a hit are left out; they make up all but 2.9% or so of the library.
Rev-erbA mod: modulators of Rev-erb alpha DNA binding, primary screen, biochemical, FITC-DNA, fluorescence polarization, uHTS | Nuclear receptor subfamily 1 group D member 1 (Homo sapiens), P20393 | Rev-erbα–FITC-DNA binding, 90 min | activity, % at 10 µM | hit rate 0.79% among 370,000 | AID 1259318, 2017;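 active means activity above about 14%, limit read from the data; passing the limit was not always enough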
Target sequence (P20393 whole entry, looked up): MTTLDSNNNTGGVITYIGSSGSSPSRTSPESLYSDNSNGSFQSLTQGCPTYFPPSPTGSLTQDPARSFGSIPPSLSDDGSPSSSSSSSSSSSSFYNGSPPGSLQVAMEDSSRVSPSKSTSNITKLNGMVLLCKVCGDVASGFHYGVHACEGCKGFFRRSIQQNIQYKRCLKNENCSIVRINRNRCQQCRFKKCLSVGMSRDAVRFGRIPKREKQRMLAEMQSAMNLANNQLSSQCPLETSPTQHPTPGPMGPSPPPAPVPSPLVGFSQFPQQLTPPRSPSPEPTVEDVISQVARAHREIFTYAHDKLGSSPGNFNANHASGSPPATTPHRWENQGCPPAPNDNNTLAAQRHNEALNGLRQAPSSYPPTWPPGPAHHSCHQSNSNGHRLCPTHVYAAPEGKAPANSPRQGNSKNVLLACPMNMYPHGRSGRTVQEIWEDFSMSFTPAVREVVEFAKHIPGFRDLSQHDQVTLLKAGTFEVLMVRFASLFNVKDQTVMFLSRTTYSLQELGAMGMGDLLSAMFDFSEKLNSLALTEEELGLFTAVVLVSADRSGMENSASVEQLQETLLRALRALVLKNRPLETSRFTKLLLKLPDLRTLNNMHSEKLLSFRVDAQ
iPSC survival up: enhancers of single-cell hiPSC survival, primary screen, ATPlite luminescence | 100% = ROCK inhibitor wells, 0% = DMSO | survival enhancement, % at 20 µM | hit rate 0.044% among 360,000; in the data active means survival enhancement above about 18%;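 further: cells exposed to compounds for 16 hours before the ATP read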
MIN6 prolif: inducers of MIN6 beta-cell proliferation, primary screen, ATP luminescence, uHTS; MIN6 cells proliferation, ATPlite luminescence, 48 h; cells starved in 0.2% serum; 100% = growth in 10% serum; proliferation, % at 10 µM; hit rate 0.29% among 330,000;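 active means compounds whose signal lies at least 3.5 SD above the mean of all wells on their plate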
TAG inh: inhibitors of triacylglycerol accumulation, primary screen, cell-based, uHTS, fluorescence, H9c2; H9c2 cells, Nile Red lipid (TAG) fluorescence; cells loaded with 200 µM oleic acid; inhibition, % at 12.5 µM; hit rate 0.66% among 230,000; AID 651582, 2012;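 active means pattern-corrected inhibition of lipid staining of at least 50% with the nuclear-stain viability signal not falling by more than 50%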
PG9 binder: binders of HIV-1 gp120 antibody PG9, primary screen, biochemical, TR-FRET; HIV-1 gp120 / PG9 antibody interaction; TR-FRET gp120-PG9 antibody binding; inhibition, % at 6.7 µM; hit rate 0.43% among 360,000; AID 624416, 2012; in the data active means inhibition above about 8.5%
T cruzi repl: inhibitors of intracellular T. cruzi growth, primary screen, luminescence, NIH3T3 host cells; T. cruzi beta-gal in NIH3T3, 90 h; inhibition, % (test concentration not listed); hit rate 1.4% among 300,000;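 active means mean inhibition across valid replicates above about 55%, limit read from the data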;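 further: signal also drops with host cell toxicity which is not excluded here; higher percent means less beta-gal luminescence so fewer parasites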
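assay system = mouse NIH/3T3 fibroblasts infected with β-gal-expressing T. cruzi Tulahuen C4 | input = 5,000 NIH/3T3 host cells per well | buffer or medium = DMEM plus 2% FBS | timing = 3 h host attachment, then at least 90 h co-culture | measured by = GalScreen luminescence, 60 min | evaluation = luminescence reflecting intracellular parasite burden, expressed as percent inhibition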
Rev-erbA confirm: modulators of Rev-erb alpha DNA binding, confirmation, biochemical, FITC-DNA, fluorescence polarization, single point. hit rate 61% among 3,000. 90 min. AID 1259319, 2017. shares compounds with Rev-erbA mod. activation, % at 25 µM;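 active means activation at or above a set limit, or at least 3 SD above the negative control mean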
RORg DNA counter: modulation of RORgamma DNA binding, dose response, counter-screen for Rev-erb alpha modulator project, biochemical, fluorescence polarization, FITC-DNA. AID 1259320, 2017. IC50, µM. purified RORgamma protein-FITC-DNA binding. hit rate 8% among 910. shares compounds with Rev-erbA mod;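 active means Compounds whose fitted half-maximal concentration for disrupting protein-DNA binding is below 10 micromolar; the record names Rev-erb in its text, so the target is in doubt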
Large screens that a line does not name were inactive (follow-up assays come after a bar, where shown).

N#C/C(=C\c1cccnc1)C(=O)NC1CCCCC1	none (no result: TAG inh)
O=C1c2cccc3c(O)ccc(c23)C(=O)N1Cc1ccccc1	Rev-erbA mod 73 | Rev-erbA confirm 73 | RORg DNA counter inactive
COc1ccc(CC(=O)Nc2ccc(-c3noc(-c4ccccc4OC)n3)cc2)cc1	Rev-erbA mod 36 (no result: TAG inh) | Rev-erbA confirm 55 | RORg DNA counter inactive
COC(=O)c1cc(COc2ccc3c(c2)oc(=O)c2ccccc23)c(C)o1	Rev-erbA mod 29 | Rev-erbA confirm 24
O=C(CSc1nnc(Cc2csc(Nc3cccc(Cl)c3)n2)o1)N1CCc2ccccc21	none (no result: TAG inh)
Cc1cc(NC(=O)c2cccc([N+](=O)[O-])c2)no1	none
CCOc1cccc2cc(C(=O)N3CCN(C/C=C/c4ccccc4)CC3)c(=O)oc12	none (no result: TAG inh)
Cc1cccc(N2CCN(c3ccc4cc(S(=O)(=O)N5CCCCC5)ccc4n3)CC2)c1C	Rev-erbA mod 101 (no result: TAG inh) | Rev-erbA confirm 50 | RORg DNA counter inactive
Cc1cc(C)c2nc(SCC(=O)NCC3CCCO3)c(C#N)cc2c1 (stereo unspecified)	Rev-erbA mod 60.0 (no result: TAG inh) | Rev-erbA confirm 41.8 | RORg DNA counter inactive
CCOc1ccc(NC(=O)c2ccc(NC(=O)c3cn4c5c(c(N6CCN(C)CC6)c(F)cc5c3=O)OCC4C)cc2)cc1 (stereo unspecified)	Rev-erbA mod 70.2 (no result: TAG inh) | Rev-erbA confirm 40.6
CC(=O)c1sc(NC(=O)COc2c(C)cc(Cl)cc2C)nc1C	none (no result: Rev-erbA mod, iPSC survival up, TAG inh, PG9 binder)
O=C(/C=C\Nc1ccc(Cl)cn1)c1ccc(Br)cc1	Rev-erbA mod 67.3 | Rev-erbA confirm inactive
CCOc1cccc2cc(C(=O)NCc3ccccc3)c(=N)oc12	none (no result: Rev-erbA mod, TAG inh, PG9 binder)
Cc1cccc(-c2nnn3c2nc(NCCc2ccc(S(N)(=O)=O)cc2)c2ccccc23)c1	Rev-erbA mod 78 (no result: TAG inh) | Rev-erbA confirm 56 | RORg DNA counter inactive
Cc1nn(Cc2ccc(Cl)c(Cl)c2)c(C)c1NC(=O)c1cc(-c2ccc3c(c2)OCO3)on1	T cruzi repl inconclusive (no result: TAG inh)
Cc1cccc(C)c1NC(=O)c1ccc([N+](=O)[O-])s1	none
CC[n+]1ccc(/C=C/c2c[nH]c3ccccc23)cc1	Rev-erbA mod 134, T cruzi repl 70 (no result: TAG inh) | Rev-erbA confirm 131 | RORg DNA counter inactive
C/C(=N/NC(=O)CNC(=O)c1ccncc1)c1ccc(Cl)cc1	none
COC(=O)c1ccc2nc(Nc3nc4ccc(F)cc4s3)sc2c1	Rev-erbA mod 48 (no result: MIN6 prolif, TAG inh) | Rev-erbA confirm 54
O=C1CCCC(O)=C1C=Nc1ccc2c(c1)oc1ccccc12	Rev-erbA mod 29.9 (no result: TAG inh) | Rev-erbA confirm 28.3
COc1ccc(NS(=O)(=O)c2cc3c4c(c2)C(C)C(=O)N4CCC3)cc1 (stereo unspecified)	none (no result: TAG inh)
CC1COc2c(N3CCN(C)CC3)c(F)cc3c(=O)c(C(=O)O)cn1c23 (stereo unspecified)	none
O=C(CSc1nnc(-c2ccc3c(c2)OCO3)n1-c1ccccc1)c1ccccc1	Rev-erbA mod 25 (no result: TAG inh) | Rev-erbA confirm 18
CCOC(=O)c1c(NC(=O)c2ccc(S(=O)(=O)N3CCOCC3)cc2)sc2c1CC(C)(C)NC2(C)C	Rev-erbA mod 42.2 (no result: TAG inh) | Rev-erbA confirm inactive
COc1ccc(-c2nnc(-c3cc4ccccc4oc3=O)o2)cc1	Rev-erbA mod 24 (no result: TAG inh) | Rev-erbA confirm 24
CCN(CC)CCSc1nc2ccccc2n1Cc1ccccc1	none (no result: TAG inh)
CC1=C(C(=O)Nc2cccnc2)C(c2ccccn2)n2nnnc2N1 (stereo unspecified)	none
Cc1ccc2nc(NC(=O)c3ccc4ncsc4c3)sc2c1	Rev-erbA mod 34.2 | Rev-erbA confirm 23.9
